The results in this text go back to ChEMBL document CHEMBL1153918, “Novel fatty acid synthase (FAS) inhibitors: design, synthesis, biological evaluation, and molecular docking studies” (Bioorg Med Chem, 2009).

The test system of one series is FAS. The series is described as follows: Therapeutic index, ratio of TC50 for human HLF to IC50 for rat liver FAS. The note with it: HLF cells (TC50). The essentials:
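In vitro therapeutic index = TC50 (HLF cells, MTT) / IC50 (purified rat liver FAS, NADPH oxidation at 340 nm).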

Another series addresses Fatty acid synthase (Rattus norvegicus, UniProt P12785). The series can be described thus: Inhibition of rat liver FAS by Coomassie blue staining. The essentials: (§1)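 Rat liver FAS purified, about 90% pure by SDS-PAGE with Coomassie staining. Enzyme, compound, NADPH and acetyl-CoA preincubated in K2HPO4 buffer pH 7.0 for 30 min at 37 °C. Malonyl-CoA then added and NADPH oxidation followed at 340 nm for 3 min at 37 °C. IC50 by linear regression, mean of triplicates. Single-point data given as % inhibition at 60 µM.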

Series [1] can be described thus: Cytotoxicity against human HLF by MTT assay. It is filed as cell-based. The note with it: HLF cells, read-out: TC50 (the source's name). The essentials:
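Human embryonic lung fibroblasts (HLF), viability read by MTT method. TC50 values are means of three experiments.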

For series [2], the target named is Fatty acid synthase (Rattus norvegicus) (UniProt P12785). The series is described as follows: Inhibition of rat liver FAS at 60 uM by Coomassie blue staining. The procedure, abridged:
as §1

In another series the test system is HeLa. The series is described as follows: Cytotoxicity against human HeLa cells after 20 hrs by trypan blue exclusion assay. The series is classed as functional, cell-based. The procedure, abridged: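 HeLa cells kept in DMEM with 10% fetal calf serum at 37 °C, 5% CO2, for 24 h. About 2.5×10^4 cells/well exposed to graded concentrations (DMSO solution) for 20 h. Cells then trypsinized and counted by trypan-blue exclusion. Three repeats gave SD.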

In a further series the test system is HL-60. The series is described as follows: Cytotoxicity against human HL60 cells assessed as cell viability after 2 hrs by MTT assay. The following applies: HL-60, 2 h. It is filed as functional, cell-based. The procedure, abridged: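 HL60 cells in exponential growth suspended in 1640 medium, about 2×10^4 cells/well. Serially diluted compound (DMSO solution) added, then 2 h incubation at 37 °C in 5% CO2. Viable cells counted by MTT. […] given ± SD from three repeats.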
A general note: Tetrazolium dyes change colour on reduction, which living cells bring about.

Broadly, the IC50 is the concentration that inhibits the measured activity by half. The inhibition is the relative decrease from the control value, in per cent.

Sequence of Fatty acid synthase (P12785 whole entry): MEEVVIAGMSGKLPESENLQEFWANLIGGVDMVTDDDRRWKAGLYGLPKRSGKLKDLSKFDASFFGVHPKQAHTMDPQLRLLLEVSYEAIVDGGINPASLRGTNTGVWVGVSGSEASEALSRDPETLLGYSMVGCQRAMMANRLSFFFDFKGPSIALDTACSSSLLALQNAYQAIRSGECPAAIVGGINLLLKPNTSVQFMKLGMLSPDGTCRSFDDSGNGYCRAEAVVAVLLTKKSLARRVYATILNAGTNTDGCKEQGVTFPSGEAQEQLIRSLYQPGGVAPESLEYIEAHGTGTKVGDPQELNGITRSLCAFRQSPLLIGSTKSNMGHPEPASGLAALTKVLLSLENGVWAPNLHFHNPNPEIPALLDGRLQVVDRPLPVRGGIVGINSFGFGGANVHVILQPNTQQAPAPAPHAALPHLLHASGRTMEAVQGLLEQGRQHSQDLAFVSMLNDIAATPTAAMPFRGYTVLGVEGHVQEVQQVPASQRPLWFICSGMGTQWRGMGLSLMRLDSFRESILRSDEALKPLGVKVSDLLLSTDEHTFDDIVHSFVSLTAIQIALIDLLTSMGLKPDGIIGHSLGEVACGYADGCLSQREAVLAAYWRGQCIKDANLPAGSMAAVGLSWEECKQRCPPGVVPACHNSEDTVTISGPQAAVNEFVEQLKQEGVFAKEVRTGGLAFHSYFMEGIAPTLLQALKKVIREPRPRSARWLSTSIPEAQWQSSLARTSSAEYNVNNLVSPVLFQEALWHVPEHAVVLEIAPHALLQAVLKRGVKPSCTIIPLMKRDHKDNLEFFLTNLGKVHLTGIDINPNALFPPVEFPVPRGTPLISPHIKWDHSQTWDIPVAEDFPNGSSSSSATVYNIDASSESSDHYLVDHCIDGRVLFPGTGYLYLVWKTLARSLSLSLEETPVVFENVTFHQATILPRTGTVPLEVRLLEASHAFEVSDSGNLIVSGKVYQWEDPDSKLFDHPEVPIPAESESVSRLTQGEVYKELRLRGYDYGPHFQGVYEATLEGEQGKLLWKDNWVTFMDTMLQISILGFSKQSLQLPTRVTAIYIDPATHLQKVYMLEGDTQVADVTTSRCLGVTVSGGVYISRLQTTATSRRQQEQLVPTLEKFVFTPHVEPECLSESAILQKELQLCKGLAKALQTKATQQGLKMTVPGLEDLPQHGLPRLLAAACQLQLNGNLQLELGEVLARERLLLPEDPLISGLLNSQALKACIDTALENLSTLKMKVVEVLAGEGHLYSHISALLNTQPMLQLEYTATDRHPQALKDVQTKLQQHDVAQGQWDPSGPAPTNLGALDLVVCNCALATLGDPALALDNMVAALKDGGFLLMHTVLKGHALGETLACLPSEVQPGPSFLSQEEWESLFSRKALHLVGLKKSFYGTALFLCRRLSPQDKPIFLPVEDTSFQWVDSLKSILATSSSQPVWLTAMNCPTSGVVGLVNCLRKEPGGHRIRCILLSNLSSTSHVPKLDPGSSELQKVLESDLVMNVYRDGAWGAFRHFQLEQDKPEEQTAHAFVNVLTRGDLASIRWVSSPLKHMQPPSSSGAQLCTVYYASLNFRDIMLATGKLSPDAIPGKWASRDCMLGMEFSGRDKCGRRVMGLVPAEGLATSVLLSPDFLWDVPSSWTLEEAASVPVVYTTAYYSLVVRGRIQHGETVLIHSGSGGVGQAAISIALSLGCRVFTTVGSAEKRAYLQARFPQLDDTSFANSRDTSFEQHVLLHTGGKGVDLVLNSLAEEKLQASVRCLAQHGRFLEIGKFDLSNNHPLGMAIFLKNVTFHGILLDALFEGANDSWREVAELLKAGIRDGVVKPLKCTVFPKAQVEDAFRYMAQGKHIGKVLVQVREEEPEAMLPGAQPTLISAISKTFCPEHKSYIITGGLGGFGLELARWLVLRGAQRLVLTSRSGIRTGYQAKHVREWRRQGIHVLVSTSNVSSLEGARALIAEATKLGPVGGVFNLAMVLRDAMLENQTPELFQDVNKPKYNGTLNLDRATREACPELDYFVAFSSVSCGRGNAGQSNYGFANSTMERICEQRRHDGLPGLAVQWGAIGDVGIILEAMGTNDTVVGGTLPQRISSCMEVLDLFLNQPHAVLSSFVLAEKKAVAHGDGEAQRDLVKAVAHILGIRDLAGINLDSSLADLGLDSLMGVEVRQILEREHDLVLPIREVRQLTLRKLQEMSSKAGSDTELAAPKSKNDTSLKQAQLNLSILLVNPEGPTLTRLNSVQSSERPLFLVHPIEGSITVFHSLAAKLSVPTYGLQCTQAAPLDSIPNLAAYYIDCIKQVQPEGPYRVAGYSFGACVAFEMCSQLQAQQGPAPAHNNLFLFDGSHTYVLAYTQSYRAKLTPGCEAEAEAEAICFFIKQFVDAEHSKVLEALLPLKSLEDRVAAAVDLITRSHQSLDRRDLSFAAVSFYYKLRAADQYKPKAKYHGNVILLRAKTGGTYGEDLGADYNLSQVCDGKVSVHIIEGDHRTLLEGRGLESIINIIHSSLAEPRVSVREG
Sequence of Fatty acid synthase (Rattus norvegicus) (P12785 whole entry): as above

Regarding `C=C1C(=O)S[C@H](CCCCCC)[C@H]1C(=O)O`, the selectivity ratio in the series with FAS was determined as 5.76. The molecule also registered an IC50 on Fatty acid synthase of 16.7 µM. For the same molecule, in series [1], the CC50 is 96.4 µM.

`C=C1C(=O)S[C@H](CCCCCCCCCC)[C@H]1C(=O)O` yielded an IC50 against Fatty acid synthase of 1.19 µM. For the same molecule, the CC50 in series [1] is 6.8 µM.

Take `CCCCCCCCC[C@H]1OC(=O)C(C)(C)[C@@H]1C(=O)O` (relative stereo): in series [2], the inhibition came out at 23.8%.

In turn, `CCCCCCCC[C@@H]1OC(=O)c2ccccc2[C@H]1C(=O)O` (relative stereo) gave an IC50 on Fatty acid synthase of 88.6 µM.

Molecule `CCCCCCCCCC[C@H]1OC(=O)C(=C(C)C)[C@@H]1C(=O)O` (relative stereo) registered an IC50 at Fatty acid synthase of 122 µM. For the same molecule, the CC50 in series [1] is more than 200 µM.

`CCCCCCC[C@@H]1OC(=O)c2ccccc2[C@H]1C(=O)O` (relative stereo): the inhibition in series [2] was determined as 35.9%.

As to `CCCCCC[C@@H]1OC(=O)c2ccccc2[C@H]1C(=O)O` (relative stereo), the inhibition in series [2] is 19.4%.

For `CCCCCCCCCCC[C@@H]1OC(=O)c2ccccc2[C@H]1C(=O)O` (relative stereo), in the series on FAS, the selectivity ratio is 4.84. The molecule also had an IC50 against Fatty acid synthase of 19.5 µM. Moreover, the CC50 in series [1] worked out at 94.2 µM.

For the molecule `C=C1C(=O)S[C@H](CCCCCCCCC)[C@H]1C(=O)O`, on Fatty acid synthase, the IC50 stood at 2.28 µM. Moreover, the CC50 in series [1] was 6.86 µM.

Regarding `CCCCCCCCCCC[C@H]1OC(=O)C(=C(C)C)[C@@H]1C(=O)O` (relative stereo), the selectivity ratio with FAS amounted to 5.57. Further, half-maximal inhibition against Fatty acid synthase (IC50) was put at 27.5 µM. Also, in series [1], the CC50 worked out at 153 µM.

In the case of `CCCCCCCCC[C@@H]1OC(=O)c2ccccc2[C@H]1C(=O)O` (relative stereo), the IC50 against Fatty acid synthase was 29.8 µM.

At Fatty acid synthase, `C=C1C(=O)S[C@H](CCCCCCCCCCC)[C@H]1C(=O)O` showed an IC50 of 0.79 µM. Also, the CC50 in series [1] worked out at 4.75 µM.

Turning to `CCCCCCCC[C@H]1OC(=O)C(C)(C)[C@@H]1C(=O)O` (relative stereo), the inhibition in series [2] stood at 16.7%.

`CCCCCCCCC[C@H]1OC(=O)C(=C(C)C)[C@@H]1C(=O)O` (relative stereo): the inhibition in series [2] turned out to be 38.4%.

`CCCCCCCCCC[C@@H]1OC(=O)c2ccccc2[C@H]1C(=O)O` (relative stereo) registered an IC50 against Fatty acid synthase of 24.2 µM. In addition, in series [1], the CC50 is more than 200 µM.

Regarding `CCCCCCCC[C@H]1OC(=O)C(=C(C)C)[C@@H]1C(=O)O` (relative stereo), in series [2], the inhibition was determined as 17.4%.

For the molecule `C=C1C(=O)O[C@H](CCCCCCCC)[C@H]1C(=O)O`, the selectivity ratio in the series with FAS came to 5.61.

Regarding `C=C1C(=O)S[C@H](CCCCCCCC)[C@H]1C(=O)O`, the selectivity ratio with FAS is 9.26. The IC50 on Fatty acid synthase is 2.56 µM; in the series with HeLa, 46.1 µM; in the series with HL-60, 5.38 µM. For the same molecule, the CC50 in series [1] was found to be 23.7 µM.
